Test results as given in ChEMBL document CHEMBL1149713, “1,2,4-benzothiadiazine linked pyrrolo[2,1-c][1,4]benzodiazepine conjugates: synthesis, DNA-binding affinity and cytotoxicity” (Bioorg Med Chem Lett, 2007).

Experiments:
HOP-62 = test: Cytotoxicity against human Hop62 cells; assay type: functional, cell-based
Outline: (§1)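 Sulforhodamine B (SRB) assay in human cancer cell lines: lung (A549, Hop62), breast (Zr-75-1), oral (DWD, KB, Gurav), prostate (PC3). IC50 in µM, mean of three determinations. Adriamycin as reference. Where IC50 was not reached within the concentrations tested, no value is given.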

KB = test: Cytotoxicity against human KB cells; assay type: functional, cell-based; outline: as §1
PC-3 = test: Cytotoxicity against human PC3 cells; assay type: functional, cell-based; outline: as §1
DNA [1] = test: Binding affinity to calf thymus DNA at 20 uM after 36 hrs by thermal denaturation assay; assay type: nucleic-acid assay; conditions: Bos taurus
A549 = test: Cytotoxicity against human A549 cells; assay type: functional, cell-based; outline: as §1
ZR-75-1 = test: Cytotoxicity against human Zr75-1 cells; assay type: functional, cell-based; outline: as §1
DNA [2] = test: Binding affinity to calf thymus DNA at 20 uM after 18 hrs by thermal denaturation assay; assay type: nucleic-acid assay; conditions: Bos taurus
[3] = Cytotoxicity against human Gurav cells; assay type: functional, cell-based; outline: as §1
[4] = Cytotoxicity against human DWD cells; assay type: functional, cell-based; outline: as §1

SMILES	IC50 (HOP-62) [µM]	IC50 (KB) [µM]	IC50 (PC-3) [µM]	ΔTm (DNA [1]) [°C]	IC50 (A549) [µM]	IC50 (ZR-75-1) [µM]	ΔTm (DNA [2]) [°C]	IC50 [3] [µM]	IC50 [4] [µM]
COc1cc2c(cc1OCCCCCN1CCN(C3=NS(=O)(=O)c4ccccc4N3C(C)C)CC1)N=C[C@@H]1CCCN1C2=O	27.9	2.43	27.8	6.7	30.3	0.12	6.4	26.5	27.7
COc1cccc2c1C(=O)c1c(O)c3c(c(O)c1C2=O)C[C@@](O)(C(=O)CO)C[C@@H]3O[C@H]1C[C@H](N)[C@H](O)[C@H](C)O1 [DOXORUBICIN]	–	0.17	2.26	–	–	2.32	–	–	24.9
COc1cc2c(cc1O)N=C[C@@H]1CCCN1C2=O	–	–	–	0.7	–	–	0.7	–	–
COc1cc2c(cc1OCCCCN1CCN(C3=NS(=O)(=O)c4ccccc4N3c3ccccc3)CC1)N=C[C@@H]1CCCN1C2=O	369	29.4	357	4.1	–	0.15	4.1	–	–
COc1cc2c(cc1OCCCCCN1CCN(C3=NS(=O)(=O)c4ccccc4N3c3ccccc3)CC1)N=C[C@@H]1CCCN1C2=O	–	2.3	2.35	4.6	30.2	–	4.4	356	–
COc1cc2c(cc1OCCCCN1CCN(C3=NS(=O)(=O)c4ccccc4N3C(C)C)CC1)N=C[C@@H]1CCCN1C2=O	343	26.1	–	4.3	–	2.24	4.2	–	–
